Each block holds one compound with its values, some of them ahead of it. Active and inactive are the calls of the source. No cut-off for these calls is given here.
Tests used:
[1] = target: T1, Polyunsaturated fatty acid 5-lipoxygenase (Homo sapiens) (UniProt P09917); assay: Inhibition of human recombinant 5-LO assessed as product formation at 3 uM by cell-free assay relative to control; values are per cent of control
T1 sequence (whole entry): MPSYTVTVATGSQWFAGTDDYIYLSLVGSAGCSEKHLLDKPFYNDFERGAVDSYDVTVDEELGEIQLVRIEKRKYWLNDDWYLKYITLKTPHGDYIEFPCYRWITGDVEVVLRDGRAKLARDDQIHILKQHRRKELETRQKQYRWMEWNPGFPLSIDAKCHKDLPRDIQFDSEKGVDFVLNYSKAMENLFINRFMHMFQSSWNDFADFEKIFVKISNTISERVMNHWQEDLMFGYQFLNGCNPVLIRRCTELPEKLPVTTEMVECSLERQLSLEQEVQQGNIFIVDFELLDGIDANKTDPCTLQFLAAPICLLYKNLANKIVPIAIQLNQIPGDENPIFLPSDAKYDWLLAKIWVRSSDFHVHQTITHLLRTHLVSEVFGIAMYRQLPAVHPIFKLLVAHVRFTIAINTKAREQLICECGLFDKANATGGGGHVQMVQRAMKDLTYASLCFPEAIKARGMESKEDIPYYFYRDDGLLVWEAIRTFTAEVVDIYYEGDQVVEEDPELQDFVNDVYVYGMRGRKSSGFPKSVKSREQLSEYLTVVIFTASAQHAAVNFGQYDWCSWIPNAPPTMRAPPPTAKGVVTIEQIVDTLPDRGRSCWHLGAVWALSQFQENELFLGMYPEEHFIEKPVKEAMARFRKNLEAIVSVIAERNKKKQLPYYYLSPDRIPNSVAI

[2] = target: T1, Polyunsaturated fatty acid 5-lipoxygenase (Homo sapiens); assay: Inhibition of 5-LO in human neutrophils assessed as product formation at 3 uM by cell-intact assay relative to control in presence of 2.5 uM A23187 ionophore; values are per cent of control
[3] = target: T1, Polyunsaturated fatty acid 5-lipoxygenase (Homo sapiens); assay: Binding affinity to human recombinant 5-LO ATP-bindng site using ATP-agaarose column in S40 fraction of Escherichia coli
Summary of the method: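 E. coli S40 fraction (40,000 × g supernatant) bound to ATP-agarose for 10 min at 4 °C. Pellets washed 3× with PBS-1 mM EDTA, then exposed to vehicle (0.1% DMSO) or compound for 30 min at 4 °C. Eluates and pellet-bound 5-LO resolved by SDS-PAGE and Western blot. Representative of three experiments.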

[4] = target: T2, Polyunsaturated fatty acid 5-lipoxygenase (Homo sapiens, UniProt P09917); assay: Inhibition of 5-LO in human neutrophils assessed as product formation by cell-intact assay relative to control in presence of 20 uM A23187/AA ionophore
T2 sequence (P09917 whole entry): T1 sequence (whole entry)
Summary of the method: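 Intact human neutrophils, 5 × 10^6 cells/mL, stimulated with 2.5 μM A23187 plus 20 μM exogenous AA. 5-LO products quantified by HPLC or UPLC–MS/MS relative to vehicle control. IC50 from sigmoidal variable-slope fit, means ± SE, n = 3.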

[5] = target: T2, Polyunsaturated fatty acid 5-lipoxygenase; assay: Inhibition of 5-LO in human neutrophils assessed as product formation by cell-intact assay relative to control in presence of 2.5 uM A23187 ionophore
Summary of the method: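 Intact human neutrophils, 5 × 10^6 cells/mL, stimulated with 2.5 μM A23187. 5-LO products analysed by HPLC or UPLC–MS/MS and expressed relative to DMSO vehicle control. Means ± SE, n = 3 or 4; IC50 from sigmoidal variable-slope fit.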

[6] = target: T2, Polyunsaturated fatty acid 5-lipoxygenase; assay: Inhibition of human recombinant 5-LO assessed as product formation by cell-free assay relative to control
Summary of the method: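 Partially purified human recombinant 5-LO (ATP-agarose eluate, 0.5–2 μg) in PBS-EDTA with 1 mM ATP. Preincubated with vehicle or compound 10 min at 4 °C, prewarmed 30 s at 37 °C, then started with 2 mM CaCl2 and 20 μM AA. Products analysed by HPLC. Means ± SE, n = 3 or 4; IC50 by sigmoidal variable-slope fit.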

[7] = Inhibition of pig brain GSK3 using YRRAAVPPSPSLSRHSSPHQSpEDEEE substrate by cell-free assay; set-up: species or system Sus scrofa
[8] = target: T3, Prostaglandin E synthase (Homo sapiens) (UniProt O14684); assay: Inhibition of human mPGES1 from human A549 cells assessed as PGE2 at 10 uM after 15 mins by HPLC; format: cell-based
T3 sequence (whole entry): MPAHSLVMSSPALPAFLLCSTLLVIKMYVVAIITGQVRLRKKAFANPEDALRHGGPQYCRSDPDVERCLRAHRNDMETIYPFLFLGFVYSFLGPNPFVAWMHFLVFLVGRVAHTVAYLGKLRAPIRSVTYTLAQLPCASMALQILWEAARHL
Summary of the method: (§1)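 Enzyme (ovine COX-1) or A549 microsomal preparation (human mPGES-1) given compound or reference inhibitor 10 min before reaction start. Activity expressed as % of 0.1% DMSO vehicle control, read-outs 12-HHT (COX-1) and PGE2 (mPGES-1). Means ± SE, n = 3.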

[9] = target: T4, Prostaglandin G/H synthase 1 (Ovis aries) (UniProt P05979); assay: Inhibition of ovine COX1 using arachidonic acid at 10 uM after 5 mins by HPLC analysis
T4 sequence (whole entry): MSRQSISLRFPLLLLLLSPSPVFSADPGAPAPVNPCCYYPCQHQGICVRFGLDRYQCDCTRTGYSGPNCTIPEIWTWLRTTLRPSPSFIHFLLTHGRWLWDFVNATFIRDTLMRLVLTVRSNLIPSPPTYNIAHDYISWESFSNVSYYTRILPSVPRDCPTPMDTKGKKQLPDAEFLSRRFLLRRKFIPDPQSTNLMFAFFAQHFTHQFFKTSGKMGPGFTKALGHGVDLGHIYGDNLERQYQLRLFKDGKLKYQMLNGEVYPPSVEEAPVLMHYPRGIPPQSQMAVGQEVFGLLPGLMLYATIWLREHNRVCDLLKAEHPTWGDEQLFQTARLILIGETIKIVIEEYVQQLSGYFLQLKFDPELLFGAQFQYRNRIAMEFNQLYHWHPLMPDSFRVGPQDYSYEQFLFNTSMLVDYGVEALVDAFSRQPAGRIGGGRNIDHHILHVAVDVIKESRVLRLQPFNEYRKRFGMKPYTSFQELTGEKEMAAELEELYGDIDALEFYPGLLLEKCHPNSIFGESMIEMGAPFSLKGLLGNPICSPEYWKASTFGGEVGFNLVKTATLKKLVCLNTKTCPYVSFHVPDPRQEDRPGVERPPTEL
Summary of the method: as §1

SH-SY5Y = assay: Anticancer activity against human SH-SY5Y cells assessed as reduction in cell viability; format: functional, cell-based

Compound: CN1CCN(CCO/N=C2/C(=C3/C(=O)Nc4cc(Br)ccc43)Nc3ccccc32)CC1
residual activity [1]: 82.1%
residual activity [2]: 91.1%

Compound: O=C1Nc2c(cccc2C(F)(F)F)/C1=C1/Nc2ccccc2/C1=N\O
residual activity [1]: 68%
residual activity [2]: 92.6%

Compound: O=Nc1c(-c2c(O)[nH]c3ccccc23)[nH]c2ccccc12 [INDIRUBIN-3-MONOXIME]
IC50 [4]: 8.2 µM
residual activity [1]: 78.4%
residual activity [2]: 92.2%
IC50 [5]: 11.1 µM
IC50 [7]: 0.022 µM
IC50 [6]: 15 µM

Compound: CC(C)c1ccc2c(c1)c(SC(C)(C)C)c(CC(C)(C)C(=O)O)n2Cc1ccc(Cl)cc1
inhibition [8]: Active

Compound: O=C1Nc2c(Cl)cccc2/C1=C1/Nc2ccccc2/C1=N\O
IC50 [4]: 3.1 µM
residual activity [1]: 65.8%
residual activity [2]: 67.4%
IC50 [5]: 4.9 µM
IC50 [6]: 4.9 µM

Compound: O=C1Nc2cc(Br)ccc2/C1=C1/Nc2ccccc2/C1=N\OCCN1CCOCC1
residual activity [1]: 60.3%
residual activity [2]: 62.7%

Compound: O=C1Nc2cc(Br)ccc2/C1=C1/Nc2ccccc2/C1=N\OCCN1CCN(CCO)CC1
residual activity [1]: 89.3%
residual activity [2]: 119%

Compound: CN(CCO/N=C1/C(=C2/C(=O)Nc3cc(Br)ccc32)Nc2ccccc21)CC(O)CO (configuration not stated)
residual activity [1]: 71.5%
residual activity [2]: 87%

Compound: COC(=O)c1ccc2c(c1)C(=N\O)/C(=C1/C(=O)Nc3c(Br)cccc31)N2
residual activity [1]: 72.8%
residual activity [2]: 99.1%

Compound: O=C1Nc2cc(Br)ccc2/C1=C1/Nc2ccccc2/C1=N\OCCN1CCCC1
residual activity [1]: 75.1%
residual activity [2]: 127%

Compound: O=C1Nc2c(Br)cccc2/C1=C1/Nc2cc(C(=O)O)ccc2/C1=N\O
residual activity [1]: 77.1%
residual activity [2]: 123%

Compound: O=C1Nc2cc(Br)ccc2/C1=C1/Nc2ccccc2/C1=N\OCCN1CCNCC1
residual activity [1]: 76.2%
residual activity [2]: 64.7%

Compound: COc1ccc2c(c1)c(CC(=O)O)c(C)n2C(=O)c1ccc(Cl)cc1
inhibition [9]: Active

Compound: O=C1Nc2c(Br)cccc2/C1=C1/Nc2cc(C(=O)O)ccc2C1=O
residual activity [1]: 80%
residual activity [2]: 105%

Compound: CC(c1cc2ccccc2s1)N(O)C(N)=O (configuration not stated)
residual activity [2]: 37.9%

Compound: O=C1Nc2c(F)cccc2/C1=C1/Nc2ccccc2/C1=N\O
IC50 [4]: 3.3 µM
residual activity [1]: 58.1%
residual activity [2]: 50.4%
IC50 [5]: 5 µM
IC50 [6]: 3.7 µM

Compound: O=C1Nc2c(Br)cccc2/C1=C1/Nc2ccc(/C=N/O)cc2C1=O
residual activity [1]: 80%
residual activity [2]: 95.1%

Results, then the compound that gave them:

residual activity [1]: 97.7%
residual activity [2]: 122%
Activity [3]: inactive
Compound: CN1C(=O)/C(=C2\Nc3ccccc3\C2=N/O)c2cccc(Br)c21

IC50 [4]: 3.3 µM
residual activity [1]: 62.3%
residual activity [2]: 51.1%
IC50 [5]: 2.6 µM
IC50 [6]: 5.6 µM
Compound: O=C1Nc2ccc(Br)cc2/C1=C1/Nc2ccccc2/C1=N\O [INDIRUBIN 2]

residual activity [1]: 43.9%
residual activity [2]: 111%
Compound: O=Nc1c(-c2c(O)[nH]c3ccccc23)[nH]c2cc(Br)ccc12

residual activity [1]: 58%
residual activity [2]: 77.7%
Compound: O=C1Nc2cc(Br)ccc2/C1=C1/Nc2ccccc2/C1=N\OCC(O)CO (configuration not stated)

residual activity [1]: 85.4%
residual activity [2]: 110%
Compound: O=C1Nc2c(Br)cccc2/C1=C1/Nc2ccccc2C1=O

residual activity [1]: 79.2%
residual activity [2]: 112%
Compound: CC(=O)O/N=C1/C(=C2/C(=O)Nc3c(Br)cccc32)Nc2ccccc21

residual activity [1]: 82.9%
residual activity [2]: 120%
Compound: CO/N=C1/C(=C2/C(=O)Nc3c(Br)cccc32)Nc2ccccc21

residual activity [1]: 88.3%
residual activity [2]: 81.5%
Compound: O=C1Nc2cc(Br)ccc2/C1=C1/Nc2ccccc2/C1=N\OCCO

IC50 [4]: 3.6 µM
residual activity [1]: 68.9%
residual activity [2]: 43%
EC50 (SH-SY5Y): 8 µM
IC50 [5]: 1.7 µM
IC50 [6]: 5.8 µM
Compound: O=C1Nc2c(Br)cccc2/C1=C1/Nc2ccccc2/C1=N\O

Source: ChEMBL document CHEMBL3259773, “Indirubin core structure of glycogen synthase kinase-3 inhibitors as novel chemotype for intervention with 5-lipoxygenase” (J Med Chem, 2014)
